Assays:
[1] = Growth inhibition of human U87MG cells assessed as cell viability after 72 hrs by MTT assay; assay type: functional, cell-based, U-87MG ATCC; settings: U-87 MG
How it was run: (§1)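 Cells were grown in DMEM or RPMI with 10% FBS and 1% penicillin/streptomycin at 37 °C, 5% CO2. They were seeded at 2000–3000 cells, rested 24 h, then exposed to a range of concentrations for 72 h. MTT (5 mg/mL stock) was added for 2–4 h at 37 °C and formazan dissolved in DMSO. A570 was read and IC50 calculated; triplicate wells, three separate experiments.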

[2] = Growth inhibition of human PC3 cells assessed as cell viability after 72 hrs by MTT assay; assay type: functional, cell-based; settings: PC-3, 72 h; how it was run: as §1
[3] = Growth inhibition of human HCT116 cells assessed as cell viability after 72 hrs by MTT assay; assay type: functional, cell-based; settings: HCT-116, 72 h; how it was run: as §1

Row | Compound | IC50 [1] | IC50 [2] | IC50 [3]
1 | CS(=O)(=O)c1ccc(-c2ccc3oc(=O)c4[nH]c(=O)n(-c5ccc(CC#N)cc5)c4c3c2)cc1 | 39.7 µM | 29.6 µM | –
2 | CC(C)(C#N)c1ccc(-n2c(=O)[nH]c3c(=O)oc4ccc(-c5ccncc5)cc4c32)cc1 | 28.6 µM | 29 µM | –
3 | N#CCc1ccc(-n2c(=O)[nH]c3c(=O)oc4ccc(-c5cccnc5)cc4c32)cc1 | > 40 µM | > 40 µM | 29.4 µM
4 | COc1ccc(-n2c(=O)[nH]c3c(=O)oc4ccc(-c5cccnc5)cc4c32)cc1 | > 40 µM | > 40 µM | > 40 µM
5 | CC(C)(C#N)c1ccc(-n2c(=O)[nH]c3c(=O)oc4ccc(-c5cnc6ccccc6c5)cc4c32)cc1 | 33.4 µM | 19.8 µM | 20.4 µM
6 | Cc1ccccc1-n1c(=O)[nH]c2c(=O)oc3ccc(-c4cccnc4)cc3c21 | > 40 µM | > 40 µM | > 40 µM
7 | N#CCc1ccc(-n2c(=O)[nH]c3c(=O)oc4ccc(-c5cccc(N)c5)cc4c32)cc1 | > 40 µM | 36.5 µM | –
8 | Cc1ccccc1-c1ccc2oc(=O)c3[nH]c(=O)n(-c4ccc(CC#N)cc4)c3c2c1 | > 40 µM | > 40 µM | > 40 µM
9 | Cc1ccccc1-c1ccc2oc(=O)c3[nH]c(=O)n(-c4ccccc4)c3c2c1 | > 40 µM | – | –
10 | Cc1ccccc1-n1c(=O)[nH]c2c(=O)oc3ccc(-c4ccncc4)cc3c21 | > 40 µM | > 40 µM | > 40 µM
11 | Nc1cccc(-c2ccc3oc(=O)c4[nH]c(=O)n(-c5ccccc5)c4c3c2)c1 | > 40 µM | > 40 µM | –
12 | COc1ccc(-n2c(=O)[nH]c3c(=O)oc4ccc(-c5cnc6ccccc6c5)cc4c32)cc1 | > 40 µM | > 40 µM | > 40 µM
13 | N#CCc1ccc(-n2c(=O)[nH]c3c(=O)oc4ccc(-c5cnc6ccccc6c5)cc4c32)cc1 | 34.9 µM | 30.2 µM | 28.4 µM

— ChEMBL document CHEMBL3779876, “Synthesis and biological evaluation of novel 2,3-dihydrochromeno[3,4-d]imidazol-4(1H)-one derivatives as potent anticancer cell proliferation and migration agents” (Eur J Med Chem, 2016)
